Screens from PubChem.
Only some compounds are listed: those with a hit (about 12% of all), similar ones and a draw of the others.
KCC2 mod – KCC2 (human) Cl- transport modulation | Q9H2X9 | KCC2 cells, thallium flux FluoZin-2 fluorescence | B-score of Tl+ flux slope (higher = more flux/activation; lower = inhibition) at 10 µM | actives 2.2% (n = 190,000) | AID 1456;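 active = thallium flux slope and its plate-corrected score both differing from the plate sample mean at a set confidence after two filtering rounds, in either direction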;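 also: slope of fluorescence scaled to starting intensity during 10 to 20 s after thallium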
Target sequence (Q9H2X9 whole entry, looked up): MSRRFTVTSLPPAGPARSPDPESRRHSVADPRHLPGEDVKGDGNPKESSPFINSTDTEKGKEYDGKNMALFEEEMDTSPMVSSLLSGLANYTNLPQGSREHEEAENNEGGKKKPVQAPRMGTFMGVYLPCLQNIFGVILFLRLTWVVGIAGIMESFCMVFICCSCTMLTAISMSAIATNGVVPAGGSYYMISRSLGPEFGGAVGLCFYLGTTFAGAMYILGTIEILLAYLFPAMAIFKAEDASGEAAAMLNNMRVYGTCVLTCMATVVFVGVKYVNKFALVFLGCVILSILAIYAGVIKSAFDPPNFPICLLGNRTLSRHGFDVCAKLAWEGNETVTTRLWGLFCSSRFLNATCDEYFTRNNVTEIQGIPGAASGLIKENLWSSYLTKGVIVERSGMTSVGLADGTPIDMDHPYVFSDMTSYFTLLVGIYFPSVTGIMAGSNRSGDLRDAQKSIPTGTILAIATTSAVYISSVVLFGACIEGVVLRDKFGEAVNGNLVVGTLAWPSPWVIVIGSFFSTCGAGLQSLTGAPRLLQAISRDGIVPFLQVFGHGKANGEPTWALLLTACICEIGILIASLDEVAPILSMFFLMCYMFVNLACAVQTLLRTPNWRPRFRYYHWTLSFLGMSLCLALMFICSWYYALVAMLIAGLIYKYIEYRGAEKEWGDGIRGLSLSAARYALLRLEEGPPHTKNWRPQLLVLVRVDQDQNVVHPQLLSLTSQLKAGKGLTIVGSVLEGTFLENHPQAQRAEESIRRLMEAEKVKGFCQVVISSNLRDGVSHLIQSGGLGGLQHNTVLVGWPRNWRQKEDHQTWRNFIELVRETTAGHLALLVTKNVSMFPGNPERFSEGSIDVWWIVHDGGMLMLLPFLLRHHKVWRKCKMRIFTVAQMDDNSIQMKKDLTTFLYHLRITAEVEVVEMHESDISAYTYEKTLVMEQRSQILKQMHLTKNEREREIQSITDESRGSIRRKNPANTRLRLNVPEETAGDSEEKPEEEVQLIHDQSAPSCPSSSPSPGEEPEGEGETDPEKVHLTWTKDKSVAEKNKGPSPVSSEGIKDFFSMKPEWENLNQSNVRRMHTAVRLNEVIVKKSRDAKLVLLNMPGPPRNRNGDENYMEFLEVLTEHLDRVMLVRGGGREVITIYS
WT yeast gro inh – growth inhibition of WT yeast, mitochondrial fusion screen; mitochondrial fusion phenotypic screen, WT strain; inhibition, % at 10 µM; actives 2.1% (n = 190,000); in the data active = inhibition above about 58%; tested in S. cerevisiae
Diaphorase inh – counter-screen for diaphorase-based assays: diaphorase inhibitors and chemical oxidizers | diaphorase resazurin-to-resorufin fluorescence, NADH, 16 min; bacterial (C. kluyveri) enzyme, not human | inhibition, % at 20 µM | AID 1217 | actives 0.69% (n = 190,000);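 active = primary screen inhibition at 20 µM above a set limit, cut at about 50% in these data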
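Test system: diaphorase enzyme from Clostridium kluyveri; amount: diaphorase at 0.14 U/mL in enzyme working solution; detection: fluorescence of resorufin formed from resazurin, Ex 544/Em 590 nm; times: reaction incubation of 16 min at room temperature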
Lmaj promast – reduces viability of Leishmania major promastigotes. resazurin fluorescence viability. inhibition, % at 10 µM. actives 9% (n = 200,000). AID 1063; in the data active = inhibition above about 50%;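 also: promastigotes grown with compound for 44 hours at 28 °C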
Diaph act CS – diaphorase activation or chemical reduction counter-screen | Diaphorase/resazurin coupled assay, resorufin fluorescence, 16 min; hits give high values; 1 = vehicle wells, 0 = NADH-free wells | activation factor at 20 µM | actives 0.005% (n = 190,000) | AID 1229;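 active = diaphorase activity raised at least twofold by the compound at 20 µM; inactive = activation factor below 2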
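Material: purified diaphorase enzyme from Clostridium kluyveri; Also added: 0.114 mM NADH and 0.1 mM resazurin, final amounts; Doses: single compound dose of 20 µM, 1% DMSO final; Times: 16 min enzyme reaction, ambient temperature; Detection: resorufin fluorescence, excitation 544 nm, emission 590 nm; Measure: increased resorufin signal from activators or reducing compounds.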
ROMK mod – modulates human ROMK potassium channel activity; actives 2% (n = 130,000); B-score at 10 µM; P48048; Tet-inducible ROMK, thallium flux fluorescence; actives lie on both sides;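 active = signal ratio slope over the read window, or its plate-corrected B-score, at least 3 SD from the plate mean, either direction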;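 also: B-score of the F/F0 ratio slope over 7 to 12 s after thallium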
A number is an active result; 0 = inactive; - = no result shown.

SMILES | KCC2 mod | WT yeast gro inh | Diaphorase inh | Lmaj promast | Diaph act CS | ROMK mod
Cn1nc(-c2ccc(N3CCCCC3)c(NC(=O)c3ccco3)c2)c2ccccc2c1=O | - | 0 | 0 | 56 | 0 | -
CN(C)CCCOc1cccc(Oc2ccccc2)c1 | 0 | 0 | 0 | 99 | 0 | 0
COc1ccc(CC(=O)n2[nH]c(=O)cc(C)c2=O)cc1OC | 0 | - | - | - | - | -
O=C(COC(=O)c1cc(=O)[nH]c2ccccc12)NC(=O)NC1CCCCC1 | 0 | 0 | 0 | 0 | 0 | -
CN(C)CCCOC(=O)c1sc2ccccc2c1Cl | 0 | 0 | 0 | 59 | 0 | -
C=CCNc1nc(Nc2ccc([N+](=O)[O-])cc2)nc(N2CCCC2)n1 | 0 | 0 | 0 | 81 | 0 | 0
O=C(N/N=C/c1cccc(F)c1)c1c(O)c2c([nH]c1=O)CCCC2 | 0 | 0 | 0 | 0 | 0 | -
CCCCN1C(=O)/C(=C(/C#N)C(=O)N2CCCC2)c2ccccc21 | 0 | - | - | - | - | -
O=C(NCCCn1ccnc1)C1CC2CCC1C2 (stereo not given) | 0 | 0 | 0 | 0 | 0 | 0
Cn1c2ccccc2c2ncn(CCCN3CCOCC3)c(=O)c21 | 0 | 0 | 0 | 0 | 0 | -
CCS(=O)(=O)NCC(c1cccnc1)N1CCN(c2ccccc2F)CC1 (stereo not given) | - | 0 | 0 | 78 | 0 | 0
O=C(COc1ccc(Cl)cc1)NC1=NN(c2ccccc2)C(=O)C1 | 0 | 0 | 0 | 0 | 0 | 0
Cc1ccc(-c2nc(SCC(=O)N(C)C3CCS(=O)(=O)C3)[nH]c2-c2ccc(C)cc2)cc1 (stereo not given) | 0 | 0 | 0 | 94.2 | 0 | 0
Cc1ccc2cc(C(c3nnnn3C3CCCC3)N(Cc3cccnc3)Cc3ccco3)c(=O)[nH]c2c1 (stereo not given) | 0 | 0 | 0 | 0 | 0 | 0
COc1cc(NC(=S)Nc2ccccn2)c(OC)cc1Cl | 0 | 0 | 0 | 0 | 0 | 0
CC(=O)c1cccc(NC(=O)C(CC(C)C)NC(=O)C2CCCCC2)c1 (stereo not given) | 0 | 0 | 0 | 0 | 0 | 0
COc1ccc(O)c(N)c1 | 0 | 0 | 61.8 | 98.4 | 0 | -
CN1CCN(Cc2cc(COCc3ccccc3)c3cccnc3c2O)CC1 | - | 0 | 0 | 100.5 | 0 | 0
O=C1CCC([N+](=O)[O-])C(c2cccc(Cl)c2Cl)N1 (stereo not given) | - | 0 | 0 | 0 | 0 | -
COc1ccc(/C=C/c2cc(-c3ccc(C)cc3)o[n+]2C)cc1 | 0 | 58.3 | 0 | 100.5 | 0 | 0
Cc1ccc(/C=N/n2c(-c3ccncc3)n[nH]c2=S)cc1 | 0 | 0 | 59.9 | 0 | 0 | -
N#Cc1nc(-c2ccccc2Cl)oc1NCC1CCCO1 (stereo not given) | 0 | 0 | 0 | 0 | 0 | -
Cc1cccc(-c2c3c(=O)n(C)c(=O)n(C)c3cn2CC2CCCO2)c1 (stereo not given) | 0 | 0 | 0 | 0 | 0 | -
COc1cccc(/C=N/NC(=O)C(=O)Nc2ccccc2OC(F)(F)C(F)F)c1O | 0 | 0 | 0 | 97.1 | 0 | -
CCc1ccc(C(=O)N2CCC(c3nc4ccccc4s3)CC2)cc1 | 0 | 0 | 0 | 87 | 0 | -
SMILES | KCC2 mod | WT yeast gro inh | Diaphorase inh | Lmaj promast | Diaph act CS | ROMK mod
C=CCCc1ccc(C#N)c(SCc2c(C(=O)OCC)c3cc(OC(C)=O)c(Br)cc3n2C)n1 | 0 | 0 | 0 | 64 | 0 | -
O=[N+]([O-])c1ccc(-c2nc(C(Cl)Cl)c3ccccc3n2)cc1 | 0 | - | - | - | - | -
COC(=O)C(C)NC(=O)C12CC3CC(CC(C3)C1)C2 (stereo not given) | 0 | 0 | 0 | 0 | 0 | -
CN(C(=O)c1cc2ccccc2oc1=O)C1(C)CCS(=O)(=O)C1 (stereo not given) | 0 | 0 | 0 | 0 | 0 | 0
COc1ccc(C(=O)NC(=S)Nc2cccnc2)cc1OC | 0 | 0 | 0 | 0 | 0 | 0
Cc1cc(CNCc2cn(C)nc2-c2ccc(Oc3ccccc3)cc2)on1 | 0 | 0 | 0 | 60 | 0 | 0
COc1c(C)cc(C(=O)C2CCCN(C(=O)c3ccc4cc[nH]c4c3)C2)cc1C (stereo not given) | - | 0 | 0 | 64.6 | 0 | 0
COc1ccc2cc3c(N)c(C(=O)NCc4ccco4)sc3nc2c1 | - | 0 | 0 | 0 | 0 | -
C/C(=N\NC(=O)CN1CCN(S(=O)(=O)c2ccc(C)cc2)CC1)c1ccc(O)cc1 | 0 | - | - | - | - | -
Cc1ccc(/C=N/n2c(COc3ccccc3)n[nH]c2=S)s1 | 16 | 0 | 0 | 0 | 0 | -
O=C(NCC(c1cccnc1)N1CCN(c2ccccc2)CC1)C1CCCCC1 (stereo not given) | 0 | 0 | 0 | 74 | 0 | 0
COCCn1c(C)cc(C(=O)CSc2nc3nc(C)cc(C)n3n2)c1C | 0 | 0 | 0 | 62 | 0 | 0
CC(=O)N1CCCc2cc(S(=O)(=O)N(CC(C)C)CC(C)C)ccc21 | 0 | 0 | 0 | 85.2 | 0 | -
OCCC1CN(Cc2cccn2-c2nccs2)CCN1Cc1ccc(F)c(F)c1 (stereo not given) | - | 0 | 0 | 0 | 0 | -
CCOc1ccc(N2C(=O)CC(Sc3nnnn3-c3ccccc3)C2=O)cc1 (stereo not given) | 0 | 59 | 0 | 0 | 0 | 0
c1ccc(CSc2nnc(-c3cccnc3)o2)cc1 | 0 | 0 | 0 | 0 | 0 | -
Cc1c(-c2cccc(Cl)c2)nc2ccccc2c1C(=O)OC/C(O)=C(\C#N)c1nc2ccccc2[nH]1 | 0 | 0 | 0 | 0 | 0 | 0
CN(Cc1nc(-c2cnccn2)no1)CC1CCN(Cc2ccccc2)CC1 | 0 | 0 | 0 | 91 | 0 | 0
CC(C)[C@H](NC(=O)c1ccccc1)C(=O)OCC(=O)N1CC2(C)CC1CC(C)(C)C2 (stereo not given in full) | 0 | 0 | 0 | 53 | 0 | 0
FC(F)(F)c1cccc(NC(=S)NC2CCCC2)c1 | 0 | 0 | 0 | 73.8 | 0 | -
CC(C)C(c1nnnn1Cc1ccc(F)cc1)N1CCN(c2ccc(O)cc2)CC1 (stereo not given) | 0 | 0 | 62.0 | 0 | 0 | 0
CCC(c1nnc(SCC(=O)Nc2nnc(-c3ccccc3)o2)o1)N(C)C (stereo not given) | 0 | 0 | 0 | 0 | 0 | -
Cc1ccc(NC(=O)CN(c2ccccc2)S(=O)(=O)N(C)C)cc1C | 0 | 0 | 0 | 0 | 0 | 0
O=C(CN(c1ccc(F)cc1)S(=O)(=O)c1ccc2c(c1)OCCO2)NCc1ccncc1 | 0 | 0 | 0 | 92 | 0 | -
O=C(/C=C/c1ccc2c(c1)OCCO2)c1ccccc1 | 0 | - | - | - | - | -
SMILES | KCC2 mod | WT yeast gro inh | Diaphorase inh | Lmaj promast | Diaph act CS | ROMK mod
CCN(CC)CCNC(=O)c1cc2c(=O)n(C)c3ccccc3c2n1C | - | 0 | 0 | 0 | 0 | -
CC(C)c1ccc(OCc2nc(-c3ccccn3)no2)c(Br)c1 | 0 | 79.3 | 0 | 0 | 0 | -
COc1ccccc1N1CCN(C(=O)C(Sc2ccccc2)c2ccccc2)CC1 (stereo not given) | 0 | 0 | 0 | 81.5 | 0 | -
CCn1c(-c2ccccc2)csc1=Nc1ccc(S(=O)(=O)O)cc1 | 0 | 0 | 0 | 55 | 0 | 0
OC(COc1ccc(OCc2ccccc2)cc1)CN1CCCCC1 (stereo not given) | 0 | 0 | 0 | 96.2 | 0 | -
COc1ccc(C[C@H]2CN3C(=NC[C@@H]3Cc3ccccc3)N2CCNC(=O)CCC2CCCCC2)cc1 | 0 | 0 | 0 | 57.7 | 0 | -
